Calls of active or inactive are those of the source.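 How the source made its calls: active means phage lysis blocked by at least 50% at any tested dose; inconclusive means replicate wells disagree with each other; inactive means the rest.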
What was measured:
[1] = inhibitors of K1F phage lysis, dose response, capsule biogenesis inhibitor project, E. coli UTI89, set 6 (AID 588386); settings: E. coli UTI89 K1F phage lysis inhibition, OD600; at 100 µM (top of the series)
Procedure, shortened: (§1)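 test system = E. coli UTI89 (K1) plus phage-resistant kpsM mutant cultures | medium = LB growth medium | dosing = dose series from 100 down to 0.78 µM final, 1% DMSO | times = 1.25 h pre-phage, 3 h post-phage, 37 °C | signal = OD600 absorbance | evaluation = phage lysis judged from OD600 3 h after phage infection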

[2] = system: E. coli UTI89 K1F phage lysis inhibition, OD600; assay: as above
Procedure, shortened: as §1

Compound | inhibition of phage lysis [1] | IC50 [2] [nM]
O=C(Nc1ccc(F)cc1)c1ccc2ncsc2c1 | -0.68% (inactive) | 
O=C(Nc1ccc(Br)cc1)c1ccc2ncsc2c1 | 0% (inactive) | 
O=C(Nc1ccc(F)cc1)c1ccc2nc[nH]c2c1 | 0.99% (inactive) | 
O=C(Nc1ccc(C(F)(F)F)cc1)c1ccc2ncsc2c1 | 16.7% (inactive) | 
O=C(NCc1ccco1)c1ccc2[nH]ccc2c1 | 0.86% (inactive) | 
O=C(Nc1ccc(Cl)cc1)c1ccc2ncccc2c1 | 1.19% (inactive) | 
O=C(Nc1ccccn1)c1ccc2ncccc2c1 | 1.21% (inactive) | 
O=C(NCc1ccco1)c1ccc2nc[nH]c2c1 | 0% (inactive) | 
COC(=O)c1ccc(NC(=O)c2ccc3ncsc3c2)cc1 | 11.5% (inactive) | 
O=C(Nc1ccccc1F)c1ccc2ncccc2c1 | -2.29% (inactive) | 
COc1ccc(NC(=O)c2ccc3ncsc3c2)cc1 | 3.54% (inactive) | 
O=C(Nc1ccccc1F)c1ccc2nc[nH]c2c1 | 0.34% (inactive) | 
O=C(Nc1ccncc1)c1ccc2ncsc2c1 |  | 1640
O=C(Nc1ccc(Cl)cc1)c1ccc2ncsc2c1 | 1.47% (inactive) | 
O=C(Nc1cccc(F)c1)c1ccc2ncsc2c1 | 0.9% (inactive) | 
O=C(Nc1cccnc1)c1ccc2ncsc2c1 | 1.77% (inactive) | 
O=C(Nc1ccc(F)cc1)c1ccc2[nH]ccc2c1 | -0.29% (inactive) | 
O=C(Nc1ccc(C(F)(F)F)cc1)c1ccc2[nH]ccc2c1 | -0.66% (inactive) | 
COc1ccc(NC(=O)c2ccc3nc[nH]c3c2)cc1 | 0.32% (inactive) | 
O=C(Nc1ccc(Cl)cc1)c1ccc2nc[nH]c2c1 | -0.32% (inactive) | 
O=C(Nc1ccc(F)cc1)c1ccc2ncccc2c1 | 0.3% (inactive) | 

Compound | inhibition of phage lysis [1] | IC50 [2] [nM]
O=C(Nc1ccccc1F)c1ccc2[nH]ccc2c1 | 0.33% (inactive) | 
COc1ccc(NC(=O)c2ccc3[nH]ccc3c2)cc1 | -14.7% (inactive) | 
O=C(NCc1ccco1)c1ccc2ncsc2c1 | 0.88% (inactive) | 
O=C(Nc1cccc(F)c1)c1ccc2nc[nH]c2c1 | 0% (inactive) | 
O=C(Nc1ccncc1)c1ccc2ncccc2c1 | 0% (inactive) | 
O=C(Nc1ccc(Cl)cc1)c1ccc2[nH]ccc2c1 | 0.86% (inactive) | 
Cc1ccc(NC(=O)c2ccc3[nH]ccc3c2)cc1 | -2.3% (inactive) | 
O=C(Nc1ccncc1)c1ccc2[nH]ccc2c1 | 0.29% (inactive) | 
O=C(Nc1ccc(C(F)(F)F)cc1)c1ccc2nc[nH]c2c1 | -0.68% (inactive) | 
O=C(Nc1ccc(Br)cc1)c1ccc2[nH]ccc2c1 | 1.16% (inactive) | 
O=C(Nc1ccccn1)c1ccc2nc[nH]c2c1 | 0% (inactive) | 
O=C(NCc1ccco1)c1ccc2ncccc2c1 | 0.91% (inactive) | 
O=C(Nc1cccnc1)c1ccc2ncccc2c1 | 0.61% (inactive) | 
O=C(Nc1cccc(F)c1)c1ccc2ncccc2c1 | -1.15% (inactive) | 
O=C(Nc1cccnc1)c1ccc2[nH]ccc2c1 | 0.87% (inactive) | 
O=C(Nc1cccc(F)c1)c1ccc2[nH]ccc2c1 | -0.99% (inactive) | 
COC(=O)c1ccc(NC(=O)c2ccc3[nH]ccc3c2)cc1 | 0.87% (inactive) | 
O=C(Nc1ccc(Br)cc1)c1ccc2nc[nH]c2c1 | 0% (inactive) | 
Cc1ccc(NC(=O)c2ccc3ncsc3c2)cc1 | 0% (inactive) | 
O=C(Nc1ccccc1F)c1ccc2ncsc2c1 | 0.6% (inactive) | 

From PubChem BioAssay AID588386 (Southern Research Specialized Biocontainment Screening …, 2011)
